Test results from the RNAGym collection of RNA variant scans (doi:10.1038/s41586-018-0170-7).

B1: tRNA (parent)
chain: GUUCCGUUGGCGUAAUGGUAACGCGUCUCCCUCCUAAGGAGAAGACUGCGGGUUCGAGUCCCGUACGGAACG

Variants of: B1
Assay: yeast fitness, log relative to wild type (ln ratio); higher = fitter; tRNA-Arg(CCU), competitive growth, 37 C, 1 M NaCl
In short: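 Two independent transformations put a combinatorial tRNA-Arg(CCU) variant library on a HIS3 centromeric plasmid into BY4742 lacking the chromosomal gene. Pools were grown in SC-HIS at 30 °C for 4 generations, then in SC-HIS 1M NaCl at 37 °C for ~6.5 generations (~26.5 h), with three outputs taken per input. Fitness compares a genotype's generations with the wild type's as a natural log ratio. Those generations are OD-scaled log2 output/input frequencies, inverse-variance weighted across replicates, from 125 bp paired-end Illumina counts.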

Compared with AGUCCAUUGGCGUAAUGGUAACGCGUUUCCCUCCUAAGGAGAAGAUUGCGGGUUCGAGUCCCGUACGGAUUG, AGUCCAUUGGCGUAAUGGUAACGCGUCUCCCUCCUAAGGAGAAGAUUGCGGGUUCGAGUCCCGUAUGGAACG is higher in “yeast fitness (ln)” value: -0.15 for the first, -0.13 for the second.

Compared with AGUCCAUUGGCGUAAUGGUAACGCGUUUCCCUCCUAAGGAGAAGACUGCGGGUUCGAGUCCCGUACGGAUCG, AGUCCAUUGGCGUAAUGGUAACGCGUUUCCCUCCUAAGGAGAAGACUGCGGGUUCGAGUCCCGUACGGAGCG is lower in “yeast fitness (ln)” value: -0.24 for the first, -0.339 for the second.

Compared with AGUCCAUUGGCGUAAUGGUAACGCGUCUCCCUCCUAAGGAGAAGAUUGCGGGUUCGAGUCCCGUAUGGGAUG, AGUCCAUUGGCGUAAUGGUAACGCGUUUCCCUCCUAAGGAGAAGACUGCGGGUUCGAGUCCCGUACGGGGUG is lower in “yeast fitness (ln)” value: -0.253 for the first, -0.443 for the second.

First: AGUCCAUUGGCGUAAUGGUAACGCGUUUCCCUCCUAAGGAGAAGAUUGCGGGUUCGAGUCCCGUACGGAUCG
Second: AGUCCAUUGGCGUAAUGGUAACGCGUUUCCCUCCUAAGGAGAAGAUUGCGGGUUCGAGUCCCGUACGGAGCG
The “yeast fitness (ln)” value of the first is higher: -0.189 for the first, -0.237 for the second.

First: AGUCCAUUGGCGUAAUGGUAACGCGUCUCCCUCCUAAGGAGAAGAUUGCGGGUUCGAGUCCCGUACGGAACG
Second: AGUCCAUUGGCGUAAUGGUAACGCGUUUCCCUCCUAAGGAGAAGACUGCGGGUUCGAGUCCCGUAUGGGGUG
The “yeast fitness (ln)” value of the first is higher: -0.0789 for the first, -0.402 for the second.

First: AGUCCAUUGGCGUAAUGGUAACGCGUUUCCCUCCUAAGGAGAAGAUUGCGGGUUCGAGUCCCGUAUGGGGUG
Second: AGUCCAUUGGCGUAAUGGUAACGCGUUUCCCUCCUAAGGAGACGACUGCGGGUUCGAGUCCCGUAUGGAGUG
The “yeast fitness (ln)” value of the first is higher: -0.407 for the first, -0.479 for the second.

Going from AGUCCAUUGGCGUAAUGGUAACGCGUUUCCCUCCUAAGGAGAAGACUGCGGGUUCGAGUCCCGUACGGGUUG to AGUCCAUUGGCGUAAUGGUAACGCGUUUCCCUCCUAAGGAGAAGACUGCGGGUUCGAGUCCCGUAUGGAAUG, the “yeast fitness (ln)” value rises from -0.526 to -0.344.

First: AGUCCAUUGGCGUAAUGGUAACGCGUCUCCCUCCUAAGGAGAAGAUUGCGGGUUCGAGUCCCGUACGGAUCG
Second: AGUCCAUUGGCGUAAUGGUAACGCGUCUCCCUCCUAAGGAGAAGAUUGCGGGUUCGAGUCCCGUACGGAGCG
The “yeast fitness (ln)” value of the first is higher: -0.143 for the first, -0.176 for the second.

Compared with AGUCCAUUGGCGUAAUGGUAACGCGUUUCCCUCCUAAGGAGAAGAUUGCGGGUUCGAGUCCCGUAUGGAUCG, AGUCCAUUGGCGUAAUGGUAACGCGUUUCCCUCCUAAGGAGAAGAUUGCGGGUUCGAGUCCCGUAUGGAGCG is higher in “yeast fitness (ln)” value: -0.28 for the first, -0.194 for the second.

Going from AGUCCAUUGGCGUAAUGGUAACGCGUUUCCCUCCUAAGGAGAAGAUUGCGGGUUCGAGUCCCGUACGGAGUG to AGUCCAUUGGCGUAAUGGUAACGCGUCUCCCUCCUAAGGAGAAGAUUGCGGGUUCGAGUCCCGUACGGGUCG, the “yeast fitness (ln)” value rises from -0.244 to -0.165.

First: AGUCCAUUGGCGUAAUGGUAACGCGUCUCCCUCCUAAGGAGAAGAUUGCGGGUUCGAGUCCCGUACGGGGCG
Second: AGUCCAUUGGCGUAAUGGUAACGCGUUUCCCUCCUAAGGAGAAGAUUGCGGGUUCGAGUCCCGUAUGGGUUG
The “yeast fitness (ln)” value of the first is higher: -0.251 for the first, -0.542 for the second.

Going from AGUCCAUUGGCGUAAUGGUAACGCGUUUCCCUCCUAAGGAGAAGACUGCGGGUUCGAGUCCCGUACGGAUUG to AGUCCAUUGGCGUAAUGGUAACGCGUUUCCCUCCUAAGGAGAAGAUUGCGGGUUCGAGUCCCGUAUGGGAUG, the “yeast fitness (ln)” value falls from -0.264 to -0.332.

Compared with AGUCCAUUGGCGUAAUGGUAACGCGUCUCCCUCCUAAGGAGAAGAUUGCGGGUUCGAGUCCCGUAUGGGGCG, AGUCCAUUGGCGUAAUGGUAACGCGUCUCCCUCCUAAGGAGAAGAUUGCGGGUUCGAGUCCCGUAUGGGUCG is lower in “yeast fitness (ln)” value: -0.18 for the first, -0.383 for the second.

Compared with AGUCCAUUGGCGUAAUGGUAACGCGUUUCCCUCCUAAGGAGAAGAUUGCGGGUUCGAGUCCCGUACGGGUUG, AGUCCAUUGGCGUAAUGGUAACGCGUCUCCCUCCUAAGGAGAAGAUUGCGGGUUCGAGUCCCGUAAGGAUCG is higher in “yeast fitness (ln)” value: -0.379 for the first, -0.189 for the second.

Compared with AGUCCAUUGGCGUAAUGGUAACGCGUUUCCCUCCUAAGGAGACGACUGCGGGUUCGAGUCCCGUAUGGAUUG, AGUCCAUUGGCGUAAUGGUAACGCGUUUCCCUCCUAAGGAGAAGAUUGCGGGUUCGAGUCCCGUACGGGGUG is higher in “yeast fitness (ln)” value: -0.536 for the first, -0.332 for the second.

Going from AGUCCAUUGGCGUAAUGGUAACGCGUUUCCCUCCUAAGGAGAAGACUGCGGGUUCGAGUCCCGUACGGAGUG to AGUCCAUUGGCGUAAUGGUAACGCGUUUCCCUCCUAAGGAGAAGAUUGCGGGUUCGAGUCCCGUACGGGUCG, the “yeast fitness (ln)” value rises from -0.336 to -0.233.

Going from AGUCCAUUGGCGUAAUGGUAACGCGUUUCCCUCCUAAGGAGAAGAUUGCGGGUUCGAGUCCCGUACGGGGCG to AGUCCAUUGGCGUAAUGGUAACGCGUCUCCCUCCUAAGGAGAAGAUUGCGGGUUCGAGUCCCGUAUGGGGUG, the “yeast fitness (ln)” value falls from -0.226 to -0.413.

First: AGUCCAUUGGCGUAAUGGUAACGCGUUUCCCUCCUAAGGAGAAGAUUGCGGGUUCGAGUCCCGUAAGGAUUG
Second: AGUCCAUUGGCGUAAUGGUAACGCGUUUCCCUCCUAAGGAGAAGAUUGCGGGUUCGAGUCCCGUAAGGGGUG
The “yeast fitness (ln)” value of the first is higher: -0.249 for the first, -0.317 for the second.

Going from AGUCCAUUGGCGUAAUGGUAACGCGUUUCCCUCCUAAGGAGAAGAUUGCGGGUUCGAGUCCCGUAUGGAGUG to AGUCCAUUGGCGUAAUGGUAACGCGUUUCCCUCCUAAGGAGAAGAUUGCGGGUUCGAGUCCCGUAUGGAUUG, the “yeast fitness (ln)” value rises from -0.243 to -0.0596.
